Results on 14 molecules are retold here after ChEMBL document CHEMBL3856220, “Synthesis and antileishmanial activity of C7- and C12-functionalized dehydroabietylamine derivatives” (Eur J Med Chem, 2016).

Data set [1] deals with Leishmania amazonensis. The data set can be described thus: Leishmanicidal activity against promastigote form of Leishmania amazonensis MHOM/Br/79/Maria after 48 hrs by resazurin dye-based fluorometric method. The data set is classed as functional. In a few lines: (§1)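 Promastigotes grown in Schneider's medium with 10% heat-inactivated FBS at 26 °C. 2.5×10^5 parasites/well. DMSO stocks at 100 mg/mL, diluted 1:2 in medium to final 100–0.78 µg/mL. 48 h at 26 °C, then 2.5 mM resazurin (20 µL) for 3 h. Fluorescence read at ex 535/em 590 nm, with growth inhibition corrected for signal-to-noise. Triplicates; IC50 by probit analysis.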

The subject of data set [2] is Leishmania donovani. The data set can be described thus: Leishmanicidal activity against promastigote form of Leishmania donovani MHOM/IN/80/DD8 after 48 hrs by resazurin dye-based fluorometric method. The data set is classed as functional. Conditions: MHOM/IN/80/DD8, 48 h. In a few lines:
as §1

The test system of data set [3] is Leishmania infantum. The data set can be described thus: Leishmanicidal activity against promastigote form of Leishmania infantum MCAN/ES/96/BCN150 after 48 hrs by resazurin dye-based fluorometric method. Conditions: MCAN/ES/96/BCN150, 48 h. The data set is classed as functional. The method, boiled down: as §1
On the technique in general: Alamar Blue is a resazurin reagent that responds to reducing activity.

Data set [4] in a line: Selectivity index, ratio of CC50 for mouse J774 cells to IC50 for promastigote form of Leishmania amazonensis MHOM/Br/79/Maria. The data set is classed as functional. The method, boiled down: (§2)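 Selectivity index computed as CC50 from the J774 resazurin viability assay divided by IC50 from the matching promastigote or intracellular amastigote resazurin assay.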
Data set [5] is described as follows: Selectivity index, ratio of CC50 for mouse J774 cells to IC50 for amastigote form of Leishmania infantum MCAN/ES/96/BCN150 infected in mouse J774 cells. The data set is classed as functional. In a few lines:
as §2

Data set [6] is described as follows: Selectivity index, ratio of CC50 for mouse J774 cells to IC50 for promastigote form of Leishmania donovani MHOM/IN/80/DD8. The data set is classed as functional. The method, boiled down:
as §2

A further data set relates to Leishmania guyanensis. The data set can be described thus: Leishmanicidal activity against promastigote form of Leishmania guyanensis 141/93 after 48 hrs by resazurin dye-based fluorometric method. Conditions: 141/93, 48 h. The data set is classed as functional. The method, boiled down:
as §1

Data set [7] can be described thus: Selectivity index, ratio of CC50 for mouse J774 cells to IC50 for promastigote form of Leishmania infantum MCAN/ES/96/BCN150. The data set is classed as functional. The method, boiled down:
as §2

The nature of data set [8]: Selectivity index, ratio of CC50 for mouse J774 cells to IC50 for amastigote form of Leishmania amazonensis MHOM/Br/79/Maria infected in mouse J774 cells. The data set is classed as functional. The method, boiled down: as §2
The nature of data set [9]: Cytotoxicity against mouse J774 cells assessed as reduction of cell viability after 48 hrs by resazurin dye-based fluorometric method. The data set is classed as toxicity. The method, boiled down:
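J774 murine macrophages grown in RPMI-1640 with 10% heat-inactivated FBS, penicillin/streptomycin, 37 °C, 5% CO2, and harvested mechanically at pre-confluence. Seeded at 5×10^4 cells/well and allowed to attach 2 h. Compound added at 100–0.78 µg/mL (1:2 series, final), 48 h exposure. Resazurin 2.5 mM (20 µL) then 3 h, fluorescence read. Triplicates. CC50 = 50% viability loss versus untreated.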

Data set [10] is described as follows: Selectivity index, ratio of CC50 for mouse J774 cells to IC50 for promastigote form of Leishmania guyanensis 141/93. The data set is classed as functional. The method, boiled down: as §2
The subject of data set [11] is Leishmania infantum. The data set can be described thus: Leishmanicidal activity against amastigote form of Leishmania infantum MCAN/ES/96/BCN150 infected in mouse J774 cells after 48 hrs by resazurin dye-based fluorometric method. The data set is classed as functional, cell-based. Conditions: MCAN/ES/96/BCN150, J774, 48 h. The method, boiled down:
(§3)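 5×10^4 macrophages in RPMI-1640 infected with 5×10^5 promastigotes. L. infantum infection was 48 h at 37 °C; L. amazonensis was 24 h at 33 °C then 24 h at 37 °C. Free parasites washed off with RPMI-HEPES pH 7.4. Compound at 100–0.78 µg/mL (final), 48 h at 37 °C. Cells lysed with 0.02% SDS, then 3 days at 26 °C in Schneider's medium. Resazurin 3 h, fluorescence read. Triplicates; IC50 by probit analysis.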

Data set [12] has as its system Leishmania amazonensis. The data set can be described thus: Leishmanicidal activity against amastigote form of Leishmania amazonensis MHOM/Br/79/Maria infected in mouse J774 cells after 48 hrs by resazurin dye-based fluorometric method. Conditions: J774, 48 h. The data set is classed as functional, cell-based. In a few lines:
as §3

The subject of data set [13] is Leishmania donovani. The data set can be described thus: Antileishmanial activity against promastigote form of Leishmania donovani after 48 hrs by Alamar blue assay. The data set is classed as functional. The method, boiled down: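 Promastigotes grown at 26 °C in Schneider's insect medium with 10% heat-inactivated FBS and penicillin/streptomycin, seeded at 2.5×10^5/well. Exposed to 1:2 serial dilutions (100–0.78 µg/mL final; DMSO stocks) for 48 h at 26 °C, then 2.5 mM resazurin added for 3 h. Fluorescence read at 535/590 nm; inhibition relative to untreated minus background. Triplicates; IC50 by probit; miltefosine reference.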

For data set [14], the system named is Leishmania infantum. The data set can be described thus: Potency index, ratio of miltefosine IC50 to compound IC50 for amastigote form of Leishmania infantum MCAN/ES/96/BCN150 infected in mouse J774 cells. The data set is classed as functional.
A further data set relates to Leishmania braziliensis. The data set can be described thus: Antileishmanial activity against amastigote form of Leishmania braziliensis MHOM/BR/1975/M2904 infected in mouse J774.2 cells after 72 hrs by Giemsa staining-based assay. The data set is classed as functional, cell-based. Conditions: MHOM/BR/75/M2904, J774.2, 72 h.
Data set [15] relates to Leishmania infantum. The data set can be described thus: Antileishmanial activity against amastigote form of Leishmania infantum MCAN/ES/2001/UCM-10 infected in mouse J774.2 cells after 72 hrs by Giemsa staining-based assay. The data set is classed as functional, cell-based. Conditions: MCAN/ES/2001/UCM-10, J774.2, 72 h.

Each structure is given as a SMILES string. Where only a bound is given, the exact number is not on record here.

With `CCCCCCCCCCCCCCCCOP(=O)([O-])OCC[N+](C)(C)C` [MILTEFOSINE], the IC50 in the data set on Leishmania amazonensis [1] worked out at 47.7 µM; in the data set on Leishmania donovani [2], 150 nM; in the data set with Leishmania infantum [3], 3.4 µM; in the data set on Leishmania guyanensis, 18.2 µM; with Leishmania infantum [11], 58.1 µM; in the data set on Leishmania amazonensis [12], 16.5 µM. Further, the “Ratio CC50/IC50” value was determined as 2.9 in data set [4]; 2.3 in data set [5]; 909 in data set [6]; 40.1 in data set [7]; 8.2 in data set [8]; 7.5 in [10]. In addition, the CC50 at 48 h in [9] was found to be 136 µM.

Consider `CC(=O)NC[C@]1(C)CCC[C@]2(C)c3ccc(C(C)C)cc3C(=O)C[C@@H]12`, for which the CC50 at 48 h in [9] was 72.3 µM.

Consider `CC(C)c1cc2c(cc1O)[C@@]1(C)CCCC(C)(C)[C@@H]1CC2` [FERRUGINOL], for which 12.2 µM corresponded to half-maximal inhibition in the data set on Leishmania donovani [13] (IC50).

With `CC(C)c1cc2c(cc1[N+](=O)[O-])[C@@]1(C)CCC[C@@](C)(CNC(=O)c3ccccc3)[C@@H]1CC2=O`, the IC50 came to 12.2 µM in the data set on Leishmania amazonensis [1]; 5400 nM in the data set with Leishmania donovani [2]; 23.9 µM in the data set with Leishmania infantum [3]; 38.5 µM in the data set with Leishmania guyanensis; 17.5 µM with Leishmania infantum [11]; 3.7 µM with Leishmania amazonensis [12]. In addition, the “Ratio CC50/IC50” value is listed as greater than 16 in data set [4]; greater than 11 in [5]; greater than 37 in [6]; greater than 8 in data set [7]; greater than 54 in data set [8]; greater than 5 in data set [10]. The CC50 at 48 h in [9] is greater than 200 µM.

`CC(C)c1cc2c(cc1[N+](=O)[O-])[C@@]1(C)CCC[C@@](C)(CNC(=O)c3ccccc3)[C@@H]1CC2`: the IC50 was found to be 20.7 µM in the data set on Leishmania amazonensis [1]; 3200 nM in the data set on Leishmania donovani [2]; 11.1 µM in the data set with Leishmania infantum [3]; 94.5 µM in the data set with Leishmania guyanensis; 3.3 µM in the data set on Leishmania infantum [11]; 3.5 µM with Leishmania amazonensis [12]. Moreover, the “Ratio CC50/IC50” value in [4] is greater than 10; in data set [5], greater than 61; in [6], greater than 62; in data set [7], greater than 18; in data set [8] it was greater than 57; in data set [10], greater than 2. Moreover, the “Ratio IC50” value in the data set with Leishmania infantum [14] came to 18. For the same molecule, in data set [9], the CC50 at 48 h was greater than 200 µM.

For the molecule `COC(=O)C[C@]1(C)CCC[C@]2(C)c3cc(O)c(C(C)C)cc3CC[C@@H]12`, the IC50 in the data set on Leishmania braziliensis and in the data set with Leishmania infantum [15] was 22.3 to 35 µM each time.

`COC(=O)C[C@@]1(C)CCC[C@]2(C)c3cc(O)c(C(C)C)cc3CC[C@@H]12`: the IC50 with Leishmania braziliensis and with Leishmania infantum [15] was 22.3 to 35 µM in each case.

As to `CC(=O)NC[C@]1(C)CCC[C@]2(C)c3cc([N+](=O)[O-])c(C(C)C)cc3CC[C@@H]12`, the CC50 at 48 h in [9] is 13.7 µM.

As to `CC(=O)NC[C@]1(C)CCC[C@]2(C)c3ccc(C(C)C)cc3CC[C@@H]12`, the CC50 at 48 h in [9] was 21.6 µM.

As to `CC(C)c1ccc2c(c1)CC[C@H]1[C@](C)(CN)CCC[C@]21C`, the CC50 at 48 h in [9] is 14.5 µM.

For the molecule `CC(C)c1ccc2c(c1)C(=O)C[C@H]1[C@](C)(CNC(=O)c3ccccc3)CCC[C@]21C`, the IC50 in the data set with Leishmania amazonensis [1] turned out to be 4.9 µM; in the data set with Leishmania donovani [2] it was 4000 nM; with Leishmania infantum [3], 8.7 µM; in the data set with Leishmania guyanensis, 8.6 µM; in the data set with Leishmania infantum [11], 2.5 µM; in the data set on Leishmania amazonensis [12], 3 µM. Moreover, the “Ratio CC50/IC50” value in data set [4] was greater than 41; in data set [5], greater than 80; in data set [6] it was greater than 50; in [7], greater than 23; in [8], greater than 67; in data set [10] it was greater than 23. Besides, the “Ratio IC50” value with Leishmania infantum [14] is 23. Also, in data set [9], the CC50 at 48 h is greater than 200 µM.

Consider `CC(=O)NC[C@]1(C)CCC[C@]2(C)c3cc([N+](=O)[O-])c(C(C)C)cc3C(=O)C[C@@H]12`, for which, in [9], the CC50 at 48 h was found to be 39.2 µM.

Consider `CC(=O)NC[C@]1(C)CCC[C@]2(C)c3ccc(C(C)C)cc3-c3[nH]c4ccc(F)cc4c3[C@@H]12`, for which the IC50 turned out to be 4 µM with Leishmania amazonensis [1], 2800 nM in the data set on Leishmania donovani [2] and 1.5 µM with Leishmania infantum [3]. Besides, the “Ratio CC50/IC50” value in [4] was found to be 7.2; in [6], 10.3; in data set [7], 19.2. In data set [9], the CC50 at 48 h was determined as 28.8 µM.

For `CC(C)c1ccc2c(c1)CC[C@H]1[C@](C)(CNC(=O)c3ccccc3)CCC[C@]21C`, the IC50 stood at 3.7 µM with Leishmania amazonensis [1]; 2200 nM in the data set with Leishmania donovani [2]; 3.1 µM in the data set on Leishmania infantum [3]; 20.4 µM in the data set with Leishmania guyanensis; 4.7 µM in the data set with Leishmania infantum [11]; 5 µM in the data set on Leishmania amazonensis [12]. For the same molecule, the “Ratio CC50/IC50” value in data set [4] is reported as greater than 54; in data set [5] it was greater than 42; in data set [6], greater than 90; in data set [7], greater than 64; in data set [8], greater than 40; in data set [10], greater than 10. Further, the CC50 at 48 h in data set [9] is greater than 200 µM.

Broadly, the IC50 is the concentration at which inhibition is half-maximal. Broadly, the CC50 is the concentration giving 50% cytotoxicity.
